Laboratory results published in publication PMC7729281 (Biochemistry, 2020).

Experiments:
h15-LOX-1 [1] = biological target: T1, h15-LOX-1 (Homo sapiens, UniProt P16050); experiment: Allosteric modulation of 14S-HpDHA epoxidation by h15-LOX-1; format: biochemical
T1 sequence (P16050 1-662): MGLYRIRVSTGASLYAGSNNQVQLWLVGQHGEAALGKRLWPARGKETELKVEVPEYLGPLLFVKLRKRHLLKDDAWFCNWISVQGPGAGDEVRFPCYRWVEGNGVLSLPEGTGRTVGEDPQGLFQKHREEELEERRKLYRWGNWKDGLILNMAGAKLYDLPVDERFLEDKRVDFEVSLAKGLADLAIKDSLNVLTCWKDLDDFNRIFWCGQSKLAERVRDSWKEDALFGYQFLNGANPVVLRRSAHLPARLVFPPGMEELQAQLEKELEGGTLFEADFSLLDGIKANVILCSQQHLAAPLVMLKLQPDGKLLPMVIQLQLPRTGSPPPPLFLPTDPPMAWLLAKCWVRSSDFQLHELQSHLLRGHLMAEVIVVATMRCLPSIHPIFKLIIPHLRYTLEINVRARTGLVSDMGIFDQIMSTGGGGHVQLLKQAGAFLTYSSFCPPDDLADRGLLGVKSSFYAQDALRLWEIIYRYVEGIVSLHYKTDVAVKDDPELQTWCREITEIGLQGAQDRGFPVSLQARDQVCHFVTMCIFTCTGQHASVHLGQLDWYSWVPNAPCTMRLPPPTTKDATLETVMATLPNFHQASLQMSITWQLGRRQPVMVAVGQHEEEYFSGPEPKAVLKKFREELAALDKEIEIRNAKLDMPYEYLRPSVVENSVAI
How it was run: (§1)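 Recombinant human h15-LOX-1 (0.125 μM, 25 mM HEPES pH 7.5, 20 min) or h12-LOX (0.3 μM, pH 8.0, 1 h) reacted at room temperature with 1 μM 14S-HpDHA while oxylipin modulator was titrated (1–100 μM), or with 14S-HpDHA varied alone (1–50 μM). Products were reduced and analysed by LC-MS. Dehydration (epoxide) versus oxygenation product percentages were calculated, N = 3.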

h12-LOX = biological target: T2, h12-LOX (Homo sapiens, UniProt P18054); experiment: Allosteric modulation of 14S-HpDHA epoxidation by h12-LOX; format: biochemical; settings: 14S-HpDHA titrated 1 to 50 μM, 76% at start
T2 sequence (P18054 1-663): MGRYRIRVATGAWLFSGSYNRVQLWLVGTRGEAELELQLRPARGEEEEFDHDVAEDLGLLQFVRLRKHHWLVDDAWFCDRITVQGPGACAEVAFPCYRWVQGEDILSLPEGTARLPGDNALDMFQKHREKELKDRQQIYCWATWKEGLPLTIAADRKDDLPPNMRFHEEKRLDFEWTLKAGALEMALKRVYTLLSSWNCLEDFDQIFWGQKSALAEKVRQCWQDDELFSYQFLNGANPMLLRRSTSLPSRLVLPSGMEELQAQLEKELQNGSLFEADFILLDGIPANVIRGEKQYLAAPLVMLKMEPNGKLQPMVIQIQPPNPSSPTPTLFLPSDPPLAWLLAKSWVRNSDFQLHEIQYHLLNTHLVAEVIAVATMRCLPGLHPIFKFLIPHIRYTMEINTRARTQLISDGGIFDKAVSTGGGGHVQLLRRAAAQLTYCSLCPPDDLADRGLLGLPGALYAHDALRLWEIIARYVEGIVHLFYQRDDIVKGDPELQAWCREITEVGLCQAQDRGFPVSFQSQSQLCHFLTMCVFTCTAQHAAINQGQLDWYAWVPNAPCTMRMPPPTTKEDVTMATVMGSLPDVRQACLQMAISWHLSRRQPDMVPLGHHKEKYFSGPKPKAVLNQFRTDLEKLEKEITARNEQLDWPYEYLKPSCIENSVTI
How it was run: as §1

h15-LOX-2 = biological target: T3, h15-LOX-2 (Homo sapiens, UniProt O15296); experiment: Steady-state kinetics of h15-LOX-2 with 14S-HpDHA; format: biochemical; settings: various 14S-HpDHA concentrations
T3 sequence (O15296 1-676): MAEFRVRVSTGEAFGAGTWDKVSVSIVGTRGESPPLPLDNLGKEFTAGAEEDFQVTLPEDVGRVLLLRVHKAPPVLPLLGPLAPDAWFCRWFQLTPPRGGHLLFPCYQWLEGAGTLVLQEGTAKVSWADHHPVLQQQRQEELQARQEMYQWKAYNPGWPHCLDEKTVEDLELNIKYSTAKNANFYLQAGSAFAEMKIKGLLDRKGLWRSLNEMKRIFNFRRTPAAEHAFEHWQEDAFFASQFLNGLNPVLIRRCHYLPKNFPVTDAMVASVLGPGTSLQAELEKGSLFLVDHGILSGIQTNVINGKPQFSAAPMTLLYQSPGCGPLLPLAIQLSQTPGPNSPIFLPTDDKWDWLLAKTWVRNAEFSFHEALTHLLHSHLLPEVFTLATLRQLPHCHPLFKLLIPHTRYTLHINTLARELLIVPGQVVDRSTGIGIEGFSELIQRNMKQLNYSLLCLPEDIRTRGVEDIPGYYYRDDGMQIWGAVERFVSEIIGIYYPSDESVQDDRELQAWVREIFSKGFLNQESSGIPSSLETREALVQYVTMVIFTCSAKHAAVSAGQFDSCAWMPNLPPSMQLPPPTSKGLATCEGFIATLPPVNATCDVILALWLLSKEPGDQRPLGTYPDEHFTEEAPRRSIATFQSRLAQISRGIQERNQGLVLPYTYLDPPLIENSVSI
How it was run: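 Reactions were run in a quartz cuvette containing 2 mL of 25 mM HEPES, pH 7.5, at room temperature, with 14S-HpDHA at various concentrations. The 14S-HpDHA stock was quantified at 234 nm in methanol (ε 27 000 M−1 cm−1). Product formation was followed by absorbance at 270 nm (ε 37 000 M−1 cm−1), with triplicate reactions.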

human platelets = experiment: Collagen-stimulated platelet aggregation; format: cell-based; settings: ≥1 μM, 10 min incubation, collagen 0.25 μg/mL
How it was run: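 Washed human platelets were isolated by serial centrifugation and resuspended in Tyrode's buffer at 3 × 10^8/mL. They were preincubated with test compound (1–10 μM) for 10 min at 37 °C, then stimulated with 0.25 μg/mL collagen while stirring at 1100 rpm. Maximum aggregation was read as the light-transmittance change, mean ± SEM of 3–5 independent experiments. Comparison versus vehicle used one-way ANOVA with Dunnett's test.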

h15-LOX-1 [2] = biological target: T1, h15-LOX-1; experiment: Steady-state kinetics of h15-LOX-1
[3] = h15-LOX-1 + substrate, 25 mM HEPES pH 7.5, RT

## CC/C=C\C/C=C\C[C@@H](/C=C/C=C\C/C=C\C/C=C\CCC(=O)O)OO [14S-HpDHA, 14S-hydroperoxy-4Z,7Z,10Z,12E,16Z,19Z-docosahexaenoic acid]
h15-LOX-1 [1]; h15-LOX-1, 14S-HpDHA at high concentration (50 μM)
  7S,14S-EZE-diHDHA (oxygenation product): 76 ± 0.5%
h15-LOX-1 [1]; h15-LOX-1, 14S-HpDHA at low concentration (1 μM)
  7R/S,14S-EEE-diHDHA (epoxide degradation product): 71 ± 11%
h12-LOX
  epoxidation product at end of titration: 19%
h15-LOX-2
  reaction with h15-LOX-2: not to react
Human platelets
  reduction in aggregation compared to vehicle control: > 90%
h15-LOX-1 [2]; h15-LOX-1
  kcat: 2e+06 ± 40000 M⁻¹ s⁻¹
h15-LOX-1 [2]; h15-LOX-1 + 14S-HpDHA, B.F. = kcat/KM * % product
  13S,14S-epoxy-DHA biosynthetic flux: 0.078
h15-LOX-1 [2]; [3]
  Km: 18 ± 1 µM
  kcat: 2.0 ± 0.04 s⁻¹
h15-LOX-1 [2]; h15-LOX-1, kcat/KM of enzyme with DHA set to 1 (Table 5)
  fold difference of kcat/KM: −3.2
h15-LOX-1 [2]; substrate 14S-HpDHA
  kcat of h15-LOX-1 greater than that of h12-LOX: ~10 fold
